Data on seven molecules can be found in ChEMBL document CHEMBL1155292, “Synthesis, analgesic and anti-inflammatory activities evaluation of some bi-, tri- and tetracyclic condensed pyrimidines” (Eur J Med Chem, 2009).

Data set [1] deals with Rattus norvegicus. The data set can be described thus: Antiinflammatory activity in albino rat assessed as inhibition of carrageenan-induced paw edema at 0.029 mmol/kg, po after 2 hrs relative to control. Type of data set: functional. An outline of the steps: (§1)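 Adult albino rats of either sex, 120–150 g, six per group. Compounds at 0.029 mmol/kg suspended in saline with a few drops of Tween 80 and given by oral stomach tube. After 1 h, 0.1 ml of freshly prepared 1% carrageenan in saline injected subplantar into the right hind paw. Paw thickness measured at 1–4 h; % edema inhibition versus control; mean ± SEM; ANOVA.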

The subject of data set [2] is Rattus norvegicus. Kind of data set: Antiinflammatory activity in albino rat assessed as inhibition of carrageenan-induced paw edema at 0.029 mmol/kg, po after 1 hr relative to control. Format: functional. Summed up:
as §1

Data set [3] relates to Mus musculus. The data set can be described thus: Analgesic activity in albino mouse assessed as decrease in acetic acid-induced writhing at 2 mg/kg, po administered 1 hr prior to acetic acid challenge. Type of data set: functional. An outline of the steps:
(§2)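 Albino mice of either sex, 18–22 g, six per group. Test agents suspended in saline with a few drops of Tween 80 and given by oral stomach tube; controls handled identically without drug. After 1 h, 0.3 ml of 1% acetic acid ip. Writhing contractions counted for 30 min, starting 5 min after injection. % protection versus control mean; mean ± SEM; one-way ANOVA with post hoc test.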

Data set [4] concerns Rattus norvegicus. Kind of data set: Antiinflammatory activity in albino rat assessed as inhibition of carrageenan-induced paw edema at 0.029 mmol/kg, po after 3 hrs relative to control. Type of data set: functional. An outline of the steps: as §1
The test system of data set [5] is Rattus norvegicus. The data set can be described thus: Antiinflammatory activity in albino rat assessed as inhibition of carrageenan-induced paw edema at 0.029 mmol/kg, po after 4 hrs relative to control. Format: functional. An outline of the steps:
as §1

Data set [6] relates to Mus musculus. Kind of data set: Analgesic activity in albino mouse assessed as decrease in acetic acid-induced writhing at 8 mg/kg, po administered 1 hr prior to acetic acid challenge. Type of data set: functional. Summed up: as §2
Data set [7] deals with Mus musculus. Kind of data set: Analgesic activity in albino mouse assessed as decrease in acetic acid-induced writhing at 1 mg/kg, po administered 1 hr prior to acetic acid challenge. Format: functional. Summed up: as §2
The subject of data set [8] is Mus musculus. The data set can be described thus: Analgesic activity in albino mouse assessed as decrease in acetic acid-induced writhing at 10.86 mg/kg, po administered 1 hr prior to acetic acid challenge relative to control. Format: functional. Summed up:
as §2

The subject of data set [9] is Mus musculus. The data set can be described thus: Analgesic activity in albino mouse assessed as decrease in acetic acid-induced writhing at 0.4 mg/kg, po administered 1 hr prior to acetic acid challenge. Format: functional. An outline of the steps: as §2
Data set [10] relates to Mus musculus. Kind of data set: Analgesic activity in albino mouse assessed as decrease in acetic acid-induced writhing at 0.8 mg/kg, po administered 1 hr prior to acetic acid challenge. Format: functional. Summed up:
as §2

Data set [11] concerns Rattus norvegicus. The data set can be described thus: Antiinflammatory activity in albino rat assessed as inhibition of carrageenan-induced paw edema at 0.029 mmol/kg, po after 4 hrs relative to indomethacin. Type of data set: functional. Summed up: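 Rat carrageenan paw edema: oral 0.029 mmol/kg in saline/Tween 80, 1 h before subplantar 0.1 ml 1% carrageenan into the right hind paw; six rats per group. Potency is % inhibition of the test compound divided by % inhibition of indomethacin at 4 h.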

In data set [12] the test system is Mus musculus. Kind of data set: Analgesic activity in po dosed albino mouse assessed as decrease in acetic acid-induced writhing administered 1 hr prior to acetic acid challenge. Format: functional, organism-based. Summed up: as §2
The test system of data set [13] is Mus musculus. The data set can be described thus: Analgesic activity in albino mouse assessed as decrease in acetic acid-induced writhing at 4 mg/kg, po administered 1 hr prior to acetic acid challenge. Type of data set: functional. Summed up:
as §2

Data set [14] deals with Mus musculus. The data set can be described thus: Analgesic activity in albino mouse assessed as decrease in acetic acid-induced writhing at 10.39 mg/kg, po administered 1 hr prior to acetic acid challenge relative to control. Type of data set: functional. Summed up: as §2
Data set [15] deals with Mus musculus. Kind of data set: Analgesic activity in albino mouse assessed as decrease in acetic acid-induced writhing at 12.4 mg/kg, po administered 1 hr prior to acetic acid challenge relative to control. Type of data set: functional. An outline of the steps:
as §2

The subject of data set [16] is Rattus norvegicus. The data set can be described thus: Gastrointestinal toxicity in albino rat assessed as ulcerogenic index at 0.029 mmol/kg, po after 5 hrs. Type of data set: organism-based. To be noted: in vivo. An outline of the steps:
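Adult albino rats of either sex (120–150 g), 6 per group, got the test compounds orally by stomach tube as a suspension in saline with a few drops of tween 80. They were the same rats used in the carrageenan paw-edema test. Stomachs were then opened along the great curvature and examined for lesions or bleeding. Ulceration was recorded as the number of rats with ulcers out of 6.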

The test system of data set [17] is Mus musculus. Kind of data set: Analgesic activity in albino mouse assessed as decrease in acetic acid-induced writhing at 8.04 mg/kg, po administered 1 hr prior to acetic acid challenge relative to control. Type of data set: functional. An outline of the steps: as §2
The test system of data set [18] is Mus musculus. Kind of data set: Analgesic activity in albino mouse assessed as decrease in acetic acid-induced writhing at 13 mg/kg, po administered 1 hr prior to acetic acid challenge relative to control. Type of data set: functional. An outline of the steps:
as §2

Data set [19] has as its system Rattus norvegicus. Kind of data set: Antiinflammatory activity in albino rat assessed as inhibition of carrageenan-induced paw edema at 20 mg/kg, po. Type of data set: functional. Summed up:
(§3)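 Rat carrageenan paw edema with oral dosing at 10, 15, 20 and 25 mg/kg, suspended in saline with Tween 80, 1 h before subplantar 0.1 ml 1% carrageenan into the right hind paw. % edema inhibition versus control at each dose; IC50 (mg/kg) derived from these four doses.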

Data set [20] deals with Rattus norvegicus. Kind of data set: Antiinflammatory activity in albino rat assessed as inhibition of carrageenan-induced paw edema at 10 mg/kg, po. Type of data set: functional. An outline of the steps: as §3
Data set [21] deals with Rattus norvegicus. Kind of data set: Antiinflammatory activity in albino rat assessed as inhibition of carrageenan-induced paw edema at 25 mg/kg, po. Type of data set: functional. Summed up: as §3
Data set [22] concerns Rattus norvegicus. Kind of data set: Antiinflammatory activity in albino rat assessed as inhibition of carrageenan-induced paw edema at 15 mg/kg, po. Type of data set: functional. Summed up: as §3
In data set [23] the test system is Rattus norvegicus. Kind of data set: Antiinflammatory activity in po dosed albino rat assessed as inhibition of carrageenan-induced paw edema. Format: functional, organism-based. Summed up:
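Adult albino rats of either sex, 120–150 g, groups of 6. Compound suspended in saline with a few drops of tween 80, given by oral stomach tube 1 h before subplantar injection of freshly prepared 1% carrageenan (0.1 ml) in saline into right hind paw. Paw thickness read at 1–4 h; % edema inhibition versus carrageenan control; mean ± SEM, one-way ANOVA with post hoc test.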

The test system of data set [24] is Mus musculus. The data set can be described thus: Analgesic activity in albino mouse assessed as decrease in acetic acid-induced writhing at 11.66 mg/kg, po administered 1 hr prior to acetic acid challenge relative to control. Format: functional. An outline of the steps: as §2
In data set [25] the test system is Mus musculus. The data set can be described thus: Analgesic activity in albino mouse assessed as decrease in acetic acid-induced writhing at 12.65 mg/kg, po administered 1 hr prior to acetic acid challenge relative to control. Format: functional. An outline of the steps:
as §2

Turning to `CCN1C(=S)N2CCCC2C2=C1NC(c1ccc(OC)c(O)c1)NC2=O` (stereo not given), the inhibition in vivo at 29 µmol/kg in data set [1] is 9.12%; in data set [2], 22.4%; in data set [4] it was 2.89%; in [5], 3.09%. Also, the inhibition in vivo at 2 mg/kg in data set [3] came to 92%. Moreover, in data set [6], the inhibition in vivo at 8 mg/kg was determined as 97%. Also, the inhibition in vivo at 1 mg/kg in data set [7] was found to be 86.9%. Moreover, in [8], the inhibition in vivo at 10.86 mg/kg was 98.7%. In data set [9], the inhibition in vivo at 0.4 mg/kg came to 53.6%. Besides, the inhibition in vivo at 0.8 mg/kg in data set [10] is 76%. Also, in data set [11], the relative potency at 29 µmol/kg amounted to 0.11. The IC50 in data set [12] was 0.359 mg/kg. The inhibition in vivo at 4 mg/kg in data set [13] was 95.3%.
As to `CCN1C(=S)N2CCCC2C2=C1NC(c1ccc(OC)cc1)NC2=O` (stereo not given), the inhibition in vivo at 29 µmol/kg in data set [1] is 9.12%; in data set [2], 10.1%; in [4] it was 10.8%; in data set [5], 14.9%. Also, in data set [14], the inhibition in vivo at 10.39 mg/kg is 85%. Besides, the relative potency at 29 µmol/kg in [11] was determined as 0.54.
With `O=C1N(c2ccccc2)c2nc(-c3ccccc3)nc(N3CCOCC3)c2C2CCCN12` (stereo not given), the inhibition in vivo at 29 µmol/kg in data set [1] came out at 19%; in [2], 11.2%; in data set [4], 18.7%; in data set [5] it was 11.2%. In addition, the inhibition in vivo at 12.4 mg/kg in data set [15] was 67%. The UI result in [16] is reported as “Non-toxic”. In [11], the relative potency at 29 µmol/kg stood at 0.4.
As to `CCN1C(=S)N2CCCC2c2c1ncn(CC)c2=N` (stereo not given), the inhibition in vivo at 29 µmol/kg in [1] came to 11.6%; in data set [2], 11.6%; in data set [4], 10.8%; in data set [5], 9.91%. The inhibition in vivo at 8.04 mg/kg in [17] turned out to be 75.9%. Moreover, the relative potency at 29 µmol/kg in data set [11] came to 0.36.
As for `N#Cc1cnn(-c2nc(-c3ccccc3)nc3c2C2CCCN2C(=O)N3c2ccccc2)c1N` (stereo not given), the inhibition in vivo at 29 µmol/kg in data set [1] amounted to 9.92%; in [2], 12.3%; in data set [4] it was 9.37%; in [5], 6.82%. Further, in data set [18], the inhibition in vivo at 13 mg/kg was determined as 76.8%. Also, the relative potency at 29 µmol/kg in data set [11] came to 0.24.
For `CCCNc1nc(-c2ccccc2)nc2c1C1CCCN1C(=O)N2c1ccccc1` (stereo not given), in [19], the inhibition in vivo at 20 mg/kg worked out at 63.3%. In addition, the inhibition in vivo at 29 µmol/kg in data set [1] amounted to 25.6%; in data set [2], 13.5%; in data set [4], 30.9%; in data set [5] it was 36.6%. Besides, in [20], the inhibition in vivo at 10 mg/kg is 27.6%. For the same molecule, the inhibition in vivo at 25 mg/kg in data set [21] was 69%. The inhibition in vivo at 15 mg/kg in [22] is 41.6%. In data set [23], the IC50 turned out to be 16.5 mg/kg. Moreover, the inhibition in vivo at 11.66 mg/kg in [24] turned out to be 69.6%. For the same molecule, in [11], the relative potency at 29 µmol/kg worked out at 1.34.
Consider `Cc1cc(C)n(-c2nc(-c3ccccc3)nc3c2C2CCCN2C(=O)N3c2ccccc2)n1` (stereo not given), for which the inhibition in vivo at 29 µmol/kg in [1] came to 20.7%; in [2], 17.9%; in [4] it was 20.9%; in [5] it was 17.4%. Moreover, the inhibition in vivo at 12.65 mg/kg in data set [25] came to 76.6%. The relative potency at 29 µmol/kg in data set [11] stood at 0.63.
